Legend:
C57BL/6J mice = test: Survival of mice after APAP overdose; format: in vivo, mouse (C57BL/6J); details: APAP 600 mg/kg oral gavage, within 24 hours
Summary of the method: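 Fasted C57BL/6J mice were dosed by oral gavage with APAP dissolved in warm saline, at several doses including 600 mg/kg, and survival was tracked (n ≥ 9 per group). In the 24-h treatment arm, peptide was given intravenously at 100 µg/dose, 6, 12 and 18 h after APAP.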

[1] = system: liver of APAP-treated mice; test: Serum ALT; format: in vivo, mouse; details: APAP 600 mg/kg oral gavage; 6 to 36 hours after overdose
Summary of the method: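 Fasted mice received APAP 600 mg/kg, dissolved in warm saline, by oral gavage. Hepatocyte necrosis was followed over time by serum ALT, and liver sections were examined by H&E histopathology. Groups had at least five mice, and each experiment was done at least twice. Data are mean ± SEM, analysed by t test or one-way ANOVA.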

liver = test: Histopathology of liver sections; format: in vivo, mouse; details: APAP 600 mg/kg, H&E-stained liver sections, up to 24 hours
Summary of the method: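 APAP (600 mg/kg) was given in warm saline by oral gavage to fasted mice. Livers were taken at times up to 24 h. Necrotic areas were scored on sections stained with hematoxylin and eosin. Groups had at least five mice, and experiments were repeated at least twice. Data are mean ± SEM.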

[2] = system: pro-inflammatory mediators in liver and serum; test: Cytokine/chemokine ELISA in liver lysates and serum of APAP-treated mice; format: in vivo, mouse; details: APAP 600 mg/kg, as early as 6 hours
Summary of the method: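 Fasted mice received APAP (600 mg/kg) dissolved in warm saline by oral gavage; controls received vehicle. TNF-α, CXCL1, CXCL2 and CXCL6 were measured by ELISA in liver lysates and serum over a time course after overdose. Groups had at least five mice, and experiments were run at least twice. Data are mean ± SEM, compared by one-way ANOVA.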

neutrophils in the liver = test: Neutrophil recruitment to the liver; format: in vivo, mouse (LysM-eGFP); details: APAP-treated LysM-eGFP mice, time course
Summary of the method: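 LysM-eGFP mice were fasted and given oral APAP in warm saline. Neutrophils were counted in the liver by their GFP signal using confocal intravital microscopy over the injury time course. Extracellular DNA was visualised with i.v. Sytox green (2 µL of 5 mM). Groups had at least five mice, with experiments repeated at least twice. Data are mean ± SEM.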

[3] = system: myeloperoxidase (MPO) activity in liver; test: MPO activity in liver lysates; format: in vivo, mouse; details: APAP-treated C57BL/6J mice
Summary of the method: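 MPO activity was measured in liver lysates as an estimate of neutrophil infiltration. C57BL/6J mice were fasted, then dosed with APAP in warm saline by oral gavage. Treatment arms received 100 µg peptide i.v. at 6, 12 and 18 h after overdose. Groups had at least five mice, and each experiment was run at least twice. Data are mean ± SEM, compared by t test or one-way ANOVA.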

[4] = system: APAP-induced liver injury; details: reducing agent; cited from earlier work
bacterial DNA = bacterial DNA present in skin injury; cited from earlier work
[5] = cited from earlier work
[6] = system: extracellular DNA and MIG30 staining in the liver; test: Enzymatic removal of DNA and MIG30 staining from the injured liver; format: in vivo, mouse; details: APAP-treated mice, MIG30-TAMRA 20 µg; hyaluronidase 1,000 U or heparinase III 100 µg i.v.; up to 10 minutes
Summary of the method: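 Fasted mice received APAP (dissolved in warm saline) by oral gavage. They then received i.v. Sytox green and 20 µg TAMRA-labelled peptide. Next they were given i.v. hyaluronidase (1,000 U) or heparinase III (100 µg); DNase 1 (1,000 U) was given similarly. Mean fluorescence intensity of DNA and peptide in liver was followed by confocal intravital microscopy for up to 10 minutes.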

For `CC(=O)Nc1ccc(O)cc1` [APAP, Acetaminophen], the mortality (C57BL/6J mice) was 40%, the “liver damage (serum ALT levels)” value [1] was “significant liver damage as early as 6 hours after APAP intoxication and up to 36 hours after the overdose” and the “hepatic necrosis (histopathology)” value (liver) was “extensive hepatic necrosis”. For the same molecule, the “CXCL1 produced in the liver” value [2] was “significant amounts”, the “CXCL2 produced in the liver” value [2] was “significant amounts” and the “CXCL6 produced in the liver” value [2] was “significant amounts”. For the same molecule, the “TNF-α produced in the liver” value [2] was “significant amounts”, the “neutrophil infiltration in the liver” value (neutrophils in the liver) was “profound neutrophil infiltration was observed between 12 and 36 hours after injury, which was maximal at the 24‐hour timepoint” and the “neutrophils in liver by MPO assay” value [3] was “presence of neutrophils predominantly 24 hours after APAP treatment”.

In the case of `CC(=O)N[C@@H](CS)C(=O)O` [N‐acetylcysteine], the “effect on APAP-induced liver injury and inflammation” value [4] is given as “effective only if given soon after the APAP challenge or as a pretreatment”.

For CXCL10: chemokine CXCL10, the “binding to bacterial DNA” value (bacterial DNA) is listed as “bind to bacterial DNA”.

In the case of CXCL11: chemokine CXCL11, the “binding to bacterial DNA” value (bacterial DNA) is listed as “bind to bacterial DNA”.

For KKVLKVRKAQRSRQKKTT [control peptide], the GAG binding [5] is listed as “poor GAG affinity”.

In the case of hyaluronidase, the “removal of MIG30 staining from liver by glycosidase” value [6] is reported as “Neither the DNA nor the MIG30 staining were significantly removed”.

B1: heparinase: Heparinase III produced and provided by A. Kungl (protein, UniProt Q59289 25-659, looked up)
Heparin-sulfate lyase: QSSSITRKDFDHINLEYSGLEKVNKAVAAGNYDDAAKALLAYYREKSKAREPDFSNAEKPADIRQPIDKVTREMADKALVHQFQPHKGYGYFDYGKDINWQMWPVKDNEVRWQLHRVKWWQAMALVYHATGDEKYAREWVYQYSDWARKNPLGLSQDNDKFVWRPLEVSDRVQSLPPTFSLFVNSPAFTPAFLMEFLNSYHQQADYLSTHYAEQGNHRLFEAQRNLFAGVSFPEFKDSPRWRQTGISVLNTEIKKQVYADGMQFELSPIYHVAAIDIFLKAYGSAKRVNLEKEFPQSYVQTVENMIMALISISLPDYNTPMFGDSWITDKNFRMAQFASWARVFPANQAIKYFATDGKQGKAPNFLSKALSNAGFYTFRSGWDKNATVMVLKASPPGEFHAQPDNGTFELFIKGRNFTPDAGVFVYSGDEAIMKLRNWYRQTRIHSTLTLDNQNMVITKARQNKWETGNNLDVLTYTNPSYPNLDHQRSVLFINKKYFLVIDRAIGEATGNLGVHWQLKEDSNPVFDKTKNRVYTTYRDGNNLMIQSLNADRTSLNEEEGKVSYVYNKELKRPAFVFEKPKKNAGTQNFVSIVYPYDGQKAPEISIRENKGNDFEKGKLNLTLTINGKQQLVLVP
With B1 the “removal of MIG30 staining from liver by glycosidase” value [6] was “Neither the DNA nor the MIG30 staining were significantly removed”.

B2: CXCL9: full-length chemokine CXCL9 (protein, UniProt Q07325 1-125, looked up)
chain: MKKSGVLFLLGIILLVLIGVQGTPVVRKGRCSCISTNQGTIHLQSLKDLKQFAPSPSCEKIEIIATLKNGVQTCLNPDSADVKELIKKWEKQVSQKKKQKNGKKHQKKKVLKVRKSQRSRQKKTT
modifications: full-length
In the case of B2, the “binding to bacterial DNA” value (bacterial DNA) is given as “bind to bacterial DNA”.

From article PMC8485890 (Hepatology Communications, 2021)
